Measured values from the array DNA melting data of Ke et al. (doi:10.1101/2024.01.08.574731).

How the values were obtained:
[1] = melting temperature; fluorescence melt of hairpins on a sequencing array, two-state fit, raised by 9.35 °C to match UV melts; details: sodium 0.088 M
In short: (§1)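 In 50 mM Na-HEPES pH 8.0 containing 25 mM NaCl, hairpins from the library on a sequenced MiSeq flow cell were imaged for Cy3 fluorescence at 2.5 °C steps up to 60 °C, with Cy3 and quencher oligos annealed. After normalisation to pre-quench Cy3 and to control constructs, two-state fits with bootstrapping gave melting temperature and folding enthalpy. Four replicates were combined by inverse-variance weighting, and fitted temperatures were shifted up by 9.35 °C to match UV melts.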

[2] = folding enthalpy; higher = less favourable; fluorescence melt of hairpins on a sequencing array, two-state fit; details: sodium 0.088 M
In short: as §1

| Sequence | Tm [1] [°C] | folding enthalpy [2] [kcal/mol] |
| --- | --- | --- |
| GACGGACGAAAGTCGGTC (((.(((....))).))) | 58.1 | -35.2 |
| CACCAGAAATGGTG (((((....))))) | 50 | -23.4 |
| GGGACCGAAAGGTCACCC ((((((....)))..))) | 56.9 | -12.2 |
| GGGTTCGCGAAAGCGCCC (((..(((....)))))) | 43.6 | -15.3 |
| GGGTCCGAAAGGAAACCC ((((((....)))..))) | 50.2 | -22.8 |
| GCTACGCCGAAAGGCAGC (((..(((....)))))) | 42.3 | -11.9 |
| GATCAAAGTTTTGATC ((((((....)))))) | 46.1 | -29.2 |
| CGCGGAACATCCGCG ((((((...)))))) | 69 | -27.5 |
| GTCACAGGAAACCGTGAC (((((.(....).))))) | 49.1 | -30.3 |
| GATCACTGGCGTGATC ((((((....)))))) | 55.2 | -41.4 |
| GATCGAGGCATCGATC ((((((....)))))) | 58.5 | -41.8 |
| GCGAAGTCGAAAGACCGC (((..(((....)))))) | 52.5 | -26.9 |
| GACGAACGAAAGTTGGTC (((.(((....))).))) | 48.8 | -36.7 |
| CGACTGCGGAAACGCTCG (((..(((....)))))) | 32.7 | -12.5 |
| GATCCGTAAACGGATC ((((((....)))))) | 60.3 | -38.2 |
| GCAGCCGAAAGGCCCTGC ((((((....)))..))) | 34.8 | -12.5 |
| GGCGTTGCGAAAGCAGCC (((..(((....)))))) | 63.1 | -32.3 |
| GCCGACGAAAGTCTGGGC ((((((....)))..))) | 54.6 | -27.6 |
| GTCTCGCGAAAGCGCGAC (((.(((....))).))) | 53 | -27.7 |
| GTTACTCGAAAGAGGAAC (((.(((....))).))) | 53.6 | -36.2 |
| GAGCGCGAAAGCGTCCTC ((((((....)))..))) | 42.2 | -10 |
| GCCACGACGAAAGTCGGC (((..(((....)))))) | 44.1 | -10.2 |
| GATCGCCGCTGCGATC ((((((....)))))) | 66.9 | -38.5 |

| Sequence | Tm [1] [°C] | folding enthalpy [2] [kcal/mol] |
| --- | --- | --- |
| GCTAGCGGAAACGCCAGC (((.(((....))).))) | 48.4 | -23.6 |
| GTGGCGACGAAAGTCCAC (((..(((....)))))) | 42.8 | -17.3 |
| GCATATGCGAAAGCATGC (((..(((....)))))) | 48.2 | -14.8 |
| GTCAACGAAAGTTAAGAC ((((((....)))..))) | 31.3 | -19.2 |
| GTCAGGGGAAACCTTGAC ((((.((....)).)))) | 47.2 | -28.1 |
| GTACCGGGAAACCGGCAC ((.((((....)))).)) | 47.9 | -17.7 |
| GATCAGGCGTCTGATC ((((((....)))))) | 51 | -39.3 |
| GATCCCCTTCGGGATC ((((((....)))))) | 58.7 | -39.9 |
| GCCGTGCGAAAGCCCCGC ((.(.((....)).).)) | 29.3 | -9.26 |
| GATCATTTGAATGATC ((((((....)))))) | 48.2 | -35.4 |
| GGGAGTCCGAAAGGACCC (((..(((....)))))) | 53.6 | -14 |
| GATCCGAAACGGATC ((((((...)))))) | 57 | -35.4 |
| GTTACCGAAAGGTTAAAC ((((((....)))..))) | 30.6 | -9.83 |
| GCTTGTGGAAACATAGGC ((.(.((....)).).)) | 32 | -14.7 |
| GAGAGGCCGAAAGGCCTC (((..(((....)))))) | 65.9 | -7.49 |
| GAGAGTACGAAAGTACTC (((..(((....)))))) | 55.2 | -11.7 |
| GCCTCGCGAAAGCCTGGC (((..((....))..))) | 46.5 | -22.9 |
| CGGACGGAAACGTATCCG ((((((....)))..))) | 36.7 | -17.5 |
| GGAGCCGAAAGGCCTCC ((((((....))).))) | 54.5 | -24.4 |
| GGATGCGAAAGCATTCC ((((((....))).))) | 55.9 | -16.9 |
| GTATTGGCGAAAGCCTAC (((..(((....)))))) | 41.5 | -3.67 |
| GTGGGTGGAAACACCTGC (..((((....))))..) | 43 | -14.7 |
| GATCTTCTTAAGATC ((((((...)))))) | 44.3 | -30.1 |

| Sequence | Tm [1] [°C] | folding enthalpy [2] [kcal/mol] |
| --- | --- | --- |
| GATCCTGTCGAGGATC ((((((....)))))) | 57.2 | -36.3 |
| GTTGAGAAATCAAC (((((....))))) | 42.2 | -19.9 |
| GACTACGGAAACGCAGTC ((((.((....)).)))) | 42.1 | -28.3 |
| GTTGTGGAAACACAAC ((((((....)))))) | 58.3 | -38.3 |
| GCCTAGACGAAAGTCGGC (((..(((....)))))) | 53.3 | -21.6 |
| GGACACGCGAAAGCGTCC (((..(((....)))))) | 42.1 | -9.09 |
| GGCAGCGAAAGCTTCGCC ((((((....)))..))) | 49.1 | -17.4 |
| GACGGCGAAAGCCCGTC ((((((....))).))) | 65.4 | -24.7 |
| GATCCGGTGGCGGATC ((((((....)))))) | 56.5 | -31.4 |
| GCGAATAATCGC ((((....)))) | 46.2 | -14 |
| GATCTTTACAAAGATC ((((((....)))))) | 46.5 | -33.8 |
| GCGAGACTCGC ((((...)))) | 49 | -10.2 |
| GCAAAGCGAAAGCCTTGC ((((.((....)).)))) | 53 | -22.1 |
| GCGTAGCAACGC ((((....)))) | 61.4 | -9.68 |
| GCTCCTGGAAACAGGAAC (.(((((....))))).) | 36.6 | -19.3 |
| GCCGATCGAAAGATGGC (((.(((....)))))) | 54.5 | -26.7 |
| GATCCGCTATCGGATC ((((((....)))))) | 57.2 | -40.2 |
| GGTTACGGAAACGCAACC ((((.((....)).)))) | 46.6 | -32.7 |
| GTGCGGCCGAAAGGCCAC (((..(((....)))))) | 64.1 | -10.1 |
| GCAGGCGAAAGCCGATGC ((((((....)))..))) | 53.9 | -13.3 |
| GGATCCGAAAGGAATTCC ((((((....)))..))) | 32.2 | -14.1 |
| GACGATGGAAACATCGCC (.(((((....))))).) | 47.3 | -17.9 |
| GTTGGCGAAAGCCGCAAC ((((((....)))..))) | 26.3 | -9.16 |

| Sequence | Tm [1] [°C] | folding enthalpy [2] [kcal/mol] |
| --- | --- | --- |
| GCAAGCGGAAACGTTTGC ((((.((....)).)))) | 53.5 | -38.5 |
| GATCCAAACTTGGATC ((((((....)))))) | 53.1 | -39.4 |
| GAGGAAGGAAACTTCCTC (((((((....))))))) | 59 | -35.5 |
| GCGTGCGAAAGCAAACGC ((((((....)))..))) | 60.2 | -29.6 |
| GCGAGCTCGAAAGAGCGC (((..(((....)))))) | 54.9 | -9.24 |
| GAACCGGGAAACCAGTTC ((((.((....)).)))) | 36.5 | -26.2 |
| GAAGACGAAAGTCATTC ((((((....))).))) | 31.4 | -14.1 |
| GTATGGCGAAAGCCCTAC (((.(((....))).))) | 37.8 | -18.4 |
| GATCGTACGGACGATC ((((((....)))))) | 54.4 | -45.6 |
| GCTAAGCCGAAAGGCAGC (((..(((....)))))) | 50 | -18.6 |
| GCCTTGGGAAACCAAGAC (.(((((....))))).) | 38.7 | -19.3 |
| GTCTCGGGAAACCGAAAC ((.((((....)))).)) | 34.7 | -15.4 |
| GCCCACGGAAACATGGGC (((((.(....).))))) | 50.7 | -30.8 |
| CGGTCGGAAACGACCCCG ((((((....)))..))) | 37.3 | -9.36 |
| CGATTCGGAAACGAGTCG (((.(((....))).))) | 50.8 | -43.6 |
| GGGGTCCCGAAAGGGCCC (((..(((....)))))) | 65.3 | -14.6 |
| GATCCTCTACAGGATC ((((((....)))))) | 51.8 | -31.1 |
| GACTTGGGAAACCAAATC ((.((((....)))).)) | 28 | -14 |
| CGAGTCGGAAACGATTCG (((.(((....))).))) | 50.4 | -47.2 |
| GTTTATCGAAAGATTAAC (((.(((....))).))) | 33.5 | -28.9 |
| GCGTGGAGACGC ((((....)))) | 55.6 | -18.2 |
| GGATTGGGAAACCAACCC ((.((((....)))).)) | 41.2 | -31.5 |
| GGTCACGAAAGTGTACC ((((((....))).))) | 51.5 | -25.6 |
